Laboratory results reported in ChEMBL document CHEMBL1138297, “Design, synthesis, and multivariate quantitative structure-activity relationship of salicylanilides--potent inhibitors of type III secretion in Yersinia” (J Med Chem, 2007).
The source made the active and inactive calls. The rule behind the calls is not given here.

Tests used:
[1] = tested on: Yersinia pseudotuberculosis; assay: Effect on T3S in Yersinia pseudotuberculosis 3 pIB29 assessed as inhibition of light emission at 100 uM by luciferase reporter gene assay
Summary of the method: (§1)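 YPIII pIB29 (yopE-luxAB) reporter strain grown overnight at ambient temperature in BHI with 5 mM EGTA and 20 mM MgCl2 to deplete calcium. Culture adjusted to OD600 0.15-0.25 and added to compounds in DMSO (final ≤1%). Incubated 1 h at ambient temperature with shaking, then 2 h at 37 °C. Decanal substrate added and luminescence read at once. Triplicates; repeated on ≥2 occasions.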

[2] = tested on: Yersinia pseudotuberculosis; assay: Effect on T3S in Yersinia pseudotuberculosis 3 pIB29 assessed as inhibition of light emission at 20 uM by luciferase reporter gene assay; summary of the method: as §1
[3] = tested on: Yersinia pseudotuberculosis; assay: Effect on T3S in Yersinia pseudotuberculosis 3 pIB29 assessed as inhibition of light emission at 50 uM by luciferase reporter gene assay; summary of the method: as §1
[4] = tested on: Yersinia pseudotuberculosis; assay: Effect on T3S in Yersinia pseudotuberculosis 3 pIB29 assessed as inhibition of light emission at 10 uM by luciferase reporter gene assay; summary of the method: as §1
[5] = tested on: Yersinia pseudotuberculosis; assay: Effect on T3S in Yersinia pseudotuberculosis 3 pIB29 assessed as inhibition of light emission at 2 uM by luciferase reporter gene assay; summary of the method: as §1
[6] = tested on: Yersinia pseudotuberculosis; assay: Effect on T3S in Yersinia pseudotuberculosis 3 pIB29 assessed as inhibition of light emission at 5 uM by luciferase reporter gene assay; summary of the method: as §1
[7] = tested on: Yersinia pseudotuberculosis; assay: Effect on T3S in Yersinia pseudotuberculosis 3 pIB29 assessed as inhibition of light emission at 1 uM by luciferase reporter gene assay; summary of the method: as §1
[8] = tested on: Yersinia pseudotuberculosis; assay: Effect on T3S in Yersinia pseudotuberculosis 3 pIB29 assessed as inhibition of light emission at 0.5 uM by luciferase reporter gene assay; summary of the method: as §1

Structure (SMILES) | inhibition [1] [%] | inhibition [2] [%] | inhibition [3] [%] | inhibition [4] [%] | inhibition [5] [%] | inhibition [6] [%] | inhibition [7] [%] | inhibition [8] [%] | Activity [2] | Activity [4] | Activity [1] | Activity [3]
COc1cc(Cl)c(C)cc1NC(=O)c1cccc(C(C)C)c1OC(C)=O | -1 | 8 | 4 | 10 |  |  |  |  |  |  |  | 
O=C(Nc1ccccc1F)c1cc(Br)cc(Br)c1O | 78 | 29 | 64 | 14 |  |  |  |  |  |  |  | 
CC(=O)Oc1ccccc1C(=O)Nc1ccc(Cl)cc1 | 99 | 44 | 92 | 23 |  |  |  |  |  |  |  | 
CC(=O)Oc1cc(C)ccc1C(=O)Nc1ccccc1F | 95 | 8 | 53 | 0 |  |  |  |  |  |  |  | 
CC(C)(C)c1cc(NC(=O)c2cc(Br)ccc2O)cc(C(C)(C)C)c1 | 0 | 9 | -4 | 12 |  |  |  |  |  |  |  | 
CC(=O)Oc1ccc(F)cc1C(=O)Nc1ccc(C(C)(C)C)cc1 | 22 | 37 | 22 | 37 |  |  |  |  |  |  |  | 
O=C(Nc1ccc(Cl)cc1)c1cc(I)ccc1O | 78 | 85 | 80 | 91 | 90 | 91 | 68 | 55 |  |  |  | 
CC(=O)Oc1c(I)cc(I)cc1C(=O)Nc1ccc(C(C)(C)C)cc1 | 2 | 20 | 17 | 17 |  |  |  |  |  |  |  | 
COc1cc(Cl)c(C)cc1NC(=O)c1cc(C)ccc1O | -1 |  | 16 |  |  |  |  |  | inactive | inactive |  | 
O=C(Nc1ccc(Br)cc1)c1cccc(Cl)c1O | 100 | 62 | 96 | 24 | 12 | 12 | 6 | 5 |  |  |  | 
CC(=O)Oc1ccc(I)cc1C(=O)Nc1ccc(Cl)cc1 | 100 | 100 | 100 | 99 | 92 | 99 | 73 | 58 |  |  |  | 
CC(C)(C)c1ccc(NC(=O)c2c(O)c(Cl)cc(Cl)c2Cl)cc1 | 34 | 28 | 23 | 27 |  |  |  |  |  |  |  | 
CC(=O)Oc1c(I)cc(I)cc1C(=O)Nc1cc(Cl)ccc1F | 95 | 58 | 89 | 34 | 1 | 9 | 1 | 6 |  |  |  | 
CC(=O)Oc1c(Cl)cc(Cl)c(Cl)c1C(=O)Nc1ccc(SC(F)(F)F)cc1 | 92 | 95 | 89 | 67 | 42 | 47 | 15 | 5 |  |  |  | 
CCCCCCCc1ccc(NC(=O)c2cc(I)cc(I)c2O)cc1 | 3 | 27 | 22 | 30 |  |  |  |  |  |  |  | 
CC(=O)Oc1c(I)cc(I)cc1C(=O)Nc1ccc(SC(F)(F)F)cc1 | 75 | 71 | 71 | 72 | 19 | 60 | 11 | 11 |  |  |  | 
CC(=O)Oc1c(Br)cc(Br)cc1C(=O)Nc1ccccc1F | 83 | 15 | 61 | 6 |  |  |  |  |  |  |  | 
O=C(Nc1ccccc1)c1c(O)c(Cl)cc(Cl)c1Cl | 31 | 21 | 23 | 22 |  |  |  |  |  |  |  | 
CC(C)(C)c1ccc(NC(=O)c2cc(I)cc(I)c2O)cc1 | 42 | 40 | 41 | 33 |  |  |  |  |  |  |  | 
CC(=O)Oc1c(Cl)cc(Cl)c(Cl)c1C(=O)Nc1ccc(F)cc1 | 54 | 23 | 32 | 19 |  |  |  |  |  |  |  | 
O=C(Nc1ccc(Cl)cc1)c1cc(F)cc(F)c1 |  |  |  |  |  |  |  |  | inactive | inactive | inactive | inactive
CC(=O)Oc1c(I)cc(I)cc1C(=O)Nc1ccc(Cl)cc1 | 99 | 98 | 99 | 76 | 17 | 54 | 7 | 3 |  |  |  | 
COc1cc(Cl)c(C)cc1NC(=O)c1cc(I)cc(I)c1OC(C)=O | 50 | 19 | 35 | 11 |  |  |  |  |  |  |  | 

Structure (SMILES) | inhibition [1] [%] | inhibition [2] [%] | inhibition [3] [%] | inhibition [4] [%] | inhibition [5] [%] | inhibition [6] [%] | inhibition [7] [%] | inhibition [8] [%] | Activity [2] | Activity [4] | Activity [1] | Activity [3]
CC(=O)Oc1ccc(I)cc1C(=O)Nc1ccc(Br)cc1 | 100 | 100 | 100 | 98 | 94 | 100 | 71 | 54 |  |  |  | 
CC(=O)Oc1ccc(I)cc1C(=O)Nc1ccc(SC(F)(F)F)cc1 | 100 | 74 | 99 | 58 | 80 | 56 | 52 | 17 |  |  |  | 
O=C(Nc1ccc(Br)cc1)c1cc(I)ccc1O | 60 | 67 | 62 | 71 | 68 | 68 | 49 | 20 |  |  |  | 
O=C(Nc1ccc(Cl)cc1)c1cc(I)cc(I)c1O | 99 | 100 | 100 | 100 | 60 | 95 | 47 | 15 |  |  |  | 
O=C(Nc1ccc(Cl)cc1)c1ccccc1O | 100 | 64 | 99 | 14 |  |  |  |  |  |  |  | 
COc1cc(Cl)c(C)cc1NC(=O)c1cc(C)ccc1OC(C)=O |  |  | -2 |  |  |  |  |  | inactive | inactive |  | 
CC(=O)Oc1c(C(=O)Nc2ccc(SC(F)(F)F)cc2)cc2cc(Br)ccc2c1Br | -3 | 10 | 4 | 9 |  |  |  |  |  |  |  | 
CC(=O)Oc1c(Cl)cccc1C(=O)Nc1ccc(Br)cc1 | 99 | 36 | 78 | 18 | 9 | 12 | 8 | -2 |  |  |  | 
COc1cc(Cl)c(C)cc1NC(=O)c1cc(I)cc(I)c1O | 67 | 55 | 57 | 35 |  |  |  |  |  |  |  | 
Cc1ccc(C(=O)Nc2ccccc2F)c(O)c1 | 34 | 21 | 35 | 23 |  |  |  |  |  |  |  | 
Cc1cc(C)cc(NC(=O)c2c(O)c(Cl)cc(Cl)c2Cl)c1 | 52 | 24 | 46 | 21 |  |  |  |  |  |  |  | 
CC(=O)Oc1c(I)cc(I)cc1C(=O)Nc1ccc(Br)cc1 | 95 | 86 | 94 | 69 | 7 | 38 | 8 | 11 |  |  |  | 
CC(=O)Oc1c(I)cc(I)cc1C(=O)Nc1ccccc1 | 94 | 48 | 75 | 30 |  |  |  |  |  |  |  | 
CC(=O)Oc1c(Cl)cc(Cl)c(Cl)c1C(=O)Nc1ccccc1 | 10 |  | 12 |  |  |  |  |  | inactive | inactive |  | 
CC(=O)Oc1ccc(Br)cc1C(=O)Nc1cc(C(C)(C)C)cc(C(C)(C)C)c1 | 0 |  | 15 |  |  |  |  |  | inactive | inactive |  | 
O=C(Nc1ccc(F)cc1)c1c(O)c(Cl)cc(Cl)c1Cl | 45 | 19 | 32 | 19 |  |  |  |  |  |  |  | 
CC(C)(C)c1ccc(NC(=O)c2cc(F)ccc2O)cc1 | 8 | 12 | 13 | 13 |  |  |  |  |  |  |  | 
CCCCCCCc1ccc(NC(=O)c2cc(I)cc(I)c2OC(C)=O)cc1 | 5 | 19 | 17 | 19 |  |  |  |  |  |  |  | 
CC(=O)Oc1c(Cl)cc(Cl)c(Cl)c1C(=O)Nc1ccc(C(C)(C)C)cc1 | 12 | 7 | 19 | 4 |  |  |  |  |  |  |  | 
O=C(Nc1ccc(SC(F)(F)F)cc1)c1cc2cc(Br)ccc2c(Br)c1O | 63 | 55 | 63 | 41 |  |  |  |  |  |  |  | 
CC(=O)Oc1c(Cl)cc(Cl)c(Cl)c1C(=O)Nc1cc(C)cc(C)c1 | 20 | 6 | 5 | 6 |  |  |  |  |  |  |  | 
O=C(Nc1ccccc1)c1cc(I)cc(I)c1O | 99 | 51 | 87 | 32 |  |  |  |  |  |  |  | 
COc1cc(Cl)c(C)cc1NC(=O)c1cccc(C(C)C)c1O | 5 | 25 | 19 | 23 |  |  |  |  |  |  |  | 
